Rows were chosen to be rich in hits. Some 1.8% of all compounds tested hit in one or more screens of this group.
NOD2-RIPK2 inh: NOD2-RIPK2 protein interaction inhibition; 0.38% of 360,000 active; inhibition, % at 4.98 µM; CHO BLA complementation NOD2-RIPK2, CCF4 ratio; AID 624267; in the data active means inhibition above about 21%
TLR4-MyD88 BLA: blocks binding of human TLR4 to MyD88 | O00206+Q99836 | HeLa CL3-4 TLR4/MyD88 BLA complementation, FRET ratio | inhibition, % at 8.4 µM | 0.18% of 200,000 active | AID 861; in the data active means inhibition above about 25%
MC4R antag cAMP: human MC4R antagonism in cAMP assay; 0.48% of 360,000 active; AID 540295; inhibition, % at 6.5 µM; MC4R-expressing cells, MTII-stimulated cAMP, LANCE TR-FRET; P32245;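 active means inhibition above its plate's cutoff, the mean of tested wells on that plate plus 3 SD, cut at about 29% in these data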
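System: U2OS-MC4R stable cell line; Technique: Eu-cAMP/anti-cAMP TR-FRET, emission 671 nm; Repeats: single well per compound; Also added: Melanotan II; Dosing: one concentration, 6.5 µM nominal; Schedule: 30-min compound, 1-h challenge, 1-h detection, room temperature.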
MC4R barr agon: agonists of human melanocortin 4 receptor (MC4R) beta-arrestin. P32245. U2OS MC4R beta-arrestin complementation, luminescence; percent of melanotan II response, DMSO zero. activation, % at 8.9 µM. 0.98% of 360,000 active;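 active means activation above a per-plate cutoff, the mean activation of sample wells on that plate plus 3 SD, cut at about 8% in these data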
TLR9-MyD88 inh: blocks human TLR9 binding to MyD88; CHO BLA complementation TLR9-MyD88, CCF4 FRET ratio; Q9NR96+Q99836; AID 504734; 0.21% of 340,000 active; inhibition, % at 4.98 µM;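 active means inhibition above the mean over all tested compounds plus 3 SD, cut at about 21% in these data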
MC4R barr ag: human MC4R beta-arrestin agonism confirmation | shares compounds with MC4R barr agon | U2OS MC4R beta-arrestin recruitment, luminescence; scaled DMSO 0%, Melanotan II 100% | activation, % at 8.9 µM | 31% of 2,400 active | AID 602192;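 active means mean activation across replicates above the hit cutoff set in the earlier primary screen, cut at about 8% in these data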
MOR-DOR barr ag: activates mu-delta opioid heterodimer, MC4R agonist counter-screen; shares compounds with MC4R barr agon; U2OS PathHunter beta-arrestin, beta-gal luminescence; percent of deltorphin B response, DMSO zero; activation, % at 9.2 µM; 5.8% of 2,400 active;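 active means mean activation across replicates exceeds the hit threshold derived in the earlier primary screen, cut at about 18% in these data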
Each line names hits and unclear results; the compound was inactive in the other large screens (follow-up assays come after a bar, where shown).

COc1ccc(C(CCNCc2ccc(OC(C)C)cc2)C(C)C)cc1 (centres undefined)	MC4R barr agon 15 (no result: TLR4-MyD88 BLA, TLR9-MyD88 inh) | MC4R barr ag inactive | MOR-DOR barr ag inactive
O=C(OC1CCN(c2ccc([N+](=O)[O-])cc2)CC1)c1ccccc1	MC4R barr agon 20.4 | MC4R barr ag inactive | MOR-DOR barr ag inactive
O=C(Cc1cccc2ccccc12)NN=Cc1ccc2c(c1)CCC2	MC4R barr agon 13 (no result: TLR4-MyD88 BLA) | MC4R barr ag inactive | MOR-DOR barr ag inactive
COc1ccc(C(=O)CSc2nc3c(c(=O)n(C)c(=O)n3C)n2C)cc1	none (no result: NOD2-RIPK2 inh, MC4R antag cAMP, MC4R barr agon, TLR9-MyD88 inh)
O=C1CN(C(=O)COC(=O)/C=C/c2ccc(OC(F)F)cc2)c2ccccc2N1	MC4R barr agon 11 | MC4R barr ag inactive | MOR-DOR barr ag inactive
O=C(Nc1nc(-c2ccc(F)c(F)c2)cs1)c1ccc(OCC2CCCO2)cc1 (centres undefined)	MC4R barr agon 17 | MC4R barr ag inactive | MOR-DOR barr ag 28
COc1cc(C(=O)Nc2nc(-c3cc(C)ccc3C)c(C)s2)ccc1OCC(=O)Nc1ccc(F)cc1	none
CSc1cc(-c2ccccc2)n(C)c(=O)c1C#N	MC4R barr agon 11.6 | MC4R barr ag inactive | MOR-DOR barr ag inactive
COc1cc(C(=O)NC(=S)Nc2ccc(NC(=O)c3ccco3)cc2)cc(OC)c1OC	MC4R barr agon 10.6 | MC4R barr ag inactive | MOR-DOR barr ag inactive
COc1ccc(-c2cc(C(=O)Nc3c(C)nn(Cc4ccccc4Cl)c3C)no2)cc1	MC4R barr agon 13 | MC4R barr ag 11 | MOR-DOR barr ag inactive
CC(=O)c1nn(-c2cccc(C)c2)cc1C(=O)c1cccc(Br)c1	MC4R barr agon 12 (no result: TLR4-MyD88 BLA) | MC4R barr ag inactive | MOR-DOR barr ag inactive
C[C@H](NC(=O)C1CCN(S(=O)(=O)c2ccccc2)CC1)C(=O)NCc1ccc(F)cc1	none (no result: TLR4-MyD88 BLA)
CCCCNc1c(-c2ccc(OC)c(SC3CCCCC3)c2)nc2cc(C)ccn12	none (no result: TLR4-MyD88 BLA)
CN(CCc1ccccc1)C(=O)c1ccc(NC(=O)Cc2ccc(NC(=O)C3CCCN(C(=O)CCc4ccccc4)C3)cc2)cc1 (centres undefined)	none (no result: TLR4-MyD88 BLA)
COc1ccccc1C(CCNCc1ccc(N(C)C)cc1)c1ccc(OC(C)C)cc1 (centres undefined)	MC4R barr agon 13 (no result: TLR4-MyD88 BLA) | MC4R barr ag inactive | MOR-DOR barr ag 29
CC(=O)c1nn(-c2ccccc2)cc1C(=O)c1ccc(C)cc1	none (no result: TLR4-MyD88 BLA, TLR9-MyD88 inh)
O=C(CSc1ccc(C(F)(F)F)cc1[N+](=O)[O-])Nc1ccc2ccccc2c1	MC4R barr agon 11 | MC4R barr ag inactive | MOR-DOR barr ag inactive
C=CCNC(=S)N/N=C/c1ccc(-c2ccc(Cl)cc2Cl)o1	MC4R barr agon 10 (no result: TLR4-MyD88 BLA) | MC4R barr ag inactive | MOR-DOR barr ag inactive
COc1ccc(CC(=O)N[C@@H]2c3ccccc3CC[C@H]2OCc2ccccc2)cc1	none (no result: TLR4-MyD88 BLA)
CCC(C)Sc1ccc(-c2nc3ccc(C)cn3c2NCc2ccccc2)cc1 (centres undefined)	MC4R barr agon 12 (no result: TLR4-MyD88 BLA) | MC4R barr ag inactive | MOR-DOR barr ag inactive
COc1ccc(NC(=O)COC(=O)c2cc(SC)ccc2Cl)c(OC)c1	MC4R barr agon 22 | MC4R barr ag 9.1 | MOR-DOR barr ag inactive
C/C(=N/NC(=O)CNC(=O)c1ccc2c(c1)OCO2)c1ccc2c(c1)CCCC2	MC4R barr agon 11.7 | MC4R barr ag inactive | MOR-DOR barr ag inactive
O=C(COc1cc(F)ccc1[N+](=O)[O-])Nc1cc(S(=O)(=O)N2CCCC2)ccc1Cl	none (no result: TLR4-MyD88 BLA)
Cc1onc(-c2c(F)cccc2Cl)c1C(N)=S	none
CC(=O)Nc1cccc(-c2cc(NC=O)c3ncc(-c4cccc(C(C)=O)c4)n3c2)c1	none (no result: TLR4-MyD88 BLA, TLR9-MyD88 inh)
CCCN1C(=O)/C(=C/c2ccccc2OCc2ccc(C(=O)O)cc2)NC1=S	none
CC(C)NC(=O)C1(C)CCN1C(=O)c1ccccc1F (centres undefined)	none (no result: TLR4-MyD88 BLA, TLR9-MyD88 inh)
Cc1ccc2nc(-c3ccc(NC(=O)CN4C(=O)NC(C)(c5ccc(OC(F)F)cc5)C4=O)cc3)sc2c1 (centres undefined)	MC4R barr agon 18.1 | MC4R barr ag inactive | MOR-DOR barr ag inactive
COc1cccc(-c2cnc3c(NC(C)=O)cc(-c4ccc(C(=O)N5CCOCC5)cc4)cn23)c1	MC4R barr agon 15 (no result: TLR4-MyD88 BLA, TLR9-MyD88 inh) | MC4R barr ag 20 | MOR-DOR barr ag inactive

Compound activity deposited in PubChem by The Scripps Research Institute Molecular Screening Center.
